{"source": "paper PMC9386786", "about": "(Cell metabolism, 2022)", "key": {"[1]": {"target": "CNOT6L (Homo sapiens, UniProt Q96LI5)", "sequence (Q96LI5 158-555)": "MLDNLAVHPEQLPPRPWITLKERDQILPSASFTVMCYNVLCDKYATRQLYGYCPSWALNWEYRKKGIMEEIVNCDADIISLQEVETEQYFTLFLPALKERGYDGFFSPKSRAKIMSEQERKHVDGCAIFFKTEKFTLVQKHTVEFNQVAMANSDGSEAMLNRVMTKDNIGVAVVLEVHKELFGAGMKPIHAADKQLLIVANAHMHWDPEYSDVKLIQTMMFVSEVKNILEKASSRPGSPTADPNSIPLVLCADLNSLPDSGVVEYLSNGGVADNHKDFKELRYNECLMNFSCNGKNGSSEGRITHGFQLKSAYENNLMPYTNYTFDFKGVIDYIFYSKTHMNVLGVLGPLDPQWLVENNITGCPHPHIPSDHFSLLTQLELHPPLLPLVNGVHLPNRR", "experiment": "Gel-based deadenylase assay, CNOT6L", "type": "biochemical"}, "[2]": {"system": "GDF15 and FGF21 mRNAs in Huh7 cells", "experiment": "Hepatokine mRNA and protein levels in Huh7 cells", "type": "cell-based, human", "settings": "for EC50: Homo sapiens"}, "[3]": {"system": "promoter activity of GDF15 and FGF21 genes", "experiment": "Promoter luciferase reporter assay in Huh7 cells", "type": "cell-based, human", "in_short": "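Human GDF15 or FGF21 promoters were PCR-amplified from Huh7 genomic DNA and placed upstream of firefly luciferase; a promoter-less construct served as control. Constructs (50–100 ng) were lipofected into Huh7 cells with a Renilla luciferase (TK) control, and cells were treated with vehicle or test compound. Firefly activity was read by dual-luciferase assay and normalized to Renilla.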"}, "[4]": {"system": "3' UTRs of human GDF15 and FGF21 and mouse Gdf15 and Fgf21 mRNAs", "experiment": "3' UTR luciferase assay in Huh7 cells", "type": "cell-based", "in_short": "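Human GDF15/FGF21 3′UTRs (amplified from Huh7 cDNA) and mouse Gdf15/Fgf21 3′UTRs (from WT mouse liver cDNA) were cloned downstream of the firefly luciferase coding region. These plasmids (50–100 ng) were lipofected into Huh7 cells together with a Renilla luciferase (TK) control. Firefly and Renilla activities were measured by dual-luciferase assay, and firefly signal was normalized to Renilla to correct for transfection efficiency.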"}, "[5]": {"system": "WT mice", "experiment": "Oxygen consumption and RER", "type": "in vivo, mouse", "in_short": "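WT mice received a single ip injection of vehicle or test compound (2 mg/kg). They were then housed singly on a 12 h light/dark cycle, either fed or food-deprived. VO2 and VCO2 were recorded at 25 °C by indirect calorimetry, and dark- and light-cycle averages were taken. VO2 was expressed per kg body weight per hour, and RER was calculated as VCO2/VO2.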"}, "[6]": {"system": "neurons in NTS, AP and PVN", "experiment": "c-Fos immunofluorescence in the brain", "type": "in vivo, mouse"}, "[7]": {"system": "hepatic Gdf15 and Fgf21 mRNAs, serum GDF15 and FGF21", "experiment": "Hepatokine levels after intraperitoneal administration in WT C57BL/6J mice", "type": "in vivo, mouse", "in_short": "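WT mice received test compound ip at 2 mg/kg. For fasting/refeeding, mice were fed, fasted 24 h, or refed 2 h after a 24 h fast, and were injected 3 h before dissection. For exercise, mice ran to exhaustion on a 10°-sloped shock treadmill and were sampled before, immediately after, or 3 h after running, with food and water available. Poly(I:C) was given ip at 10 mg/kg. Hepatic mRNA was measured by RT-qPCR (Hprt-normalized) and serum GDF15/FGF21 by ELISA.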"}, "[8]": {"target": "CNOT6 (Homo sapiens, UniProt Q9ULM6)", "sequence (Q9ULM6 153-557)": "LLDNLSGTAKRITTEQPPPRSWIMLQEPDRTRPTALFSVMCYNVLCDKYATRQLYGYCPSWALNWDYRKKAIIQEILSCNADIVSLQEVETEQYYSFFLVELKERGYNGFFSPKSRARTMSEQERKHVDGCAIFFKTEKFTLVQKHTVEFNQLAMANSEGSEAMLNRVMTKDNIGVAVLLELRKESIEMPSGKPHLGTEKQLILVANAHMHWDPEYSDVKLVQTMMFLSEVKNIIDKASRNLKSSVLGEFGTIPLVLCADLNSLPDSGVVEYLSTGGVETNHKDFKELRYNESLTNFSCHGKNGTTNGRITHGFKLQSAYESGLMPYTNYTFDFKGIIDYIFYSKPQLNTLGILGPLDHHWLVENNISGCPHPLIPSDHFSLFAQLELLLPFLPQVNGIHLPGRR", "experiment": "Gel-based deadenylase assay, CNOT6", "type": "biochemical", "settings": "compared to CNOT6L", "in_short": "(§1)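 Enzymes were expressed in and purified from E. coli BL21: the human CNOT6 catalytic domain (aa 153–557) and full-length human CNOT7 and CNOT8. Each enzyme (2.5 μM final) was preincubated with inhibitor at the indicated concentrations for 1 h at 37 °C. 5′-FITC-labelled poly(A)20 RNA (50 nM final) was then added for 1.5 h at 37 °C, and deadenylation was resolved on gel.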"}, "[9]": {"system": "GDF15 and FGF21 mRNAs in primary hepatocytes and Huh7 cells", "experiment": "mRNA stability assay with actinomycin D", "type": "cell-based", "settings": "with actinomycin D 5 μg/mL; iD1 5 μM", "in_short": "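Mouse primary hepatocytes and Huh7 cells were treated with actinomycin D (5 μg/mL) plus DMSO vehicle or test compound (5 μM in hepatocytes) for a time course. Before actinomycin D, Huh7 cells were pretreated with Wy-14643 (200 μM, 6 h) to induce FGF21 mRNA. Transcripts were measured by RT-qPCR, normalized to Hprt or GAPDH, and expressed as percent of the initial level. Half-lives were fitted by first-order decay; n = 3.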"}, "[10]": {"system": "translation of Gdf15 and Fgf21 mRNAs in liver", "experiment": "Polysome profiling of livers of treated mice", "type": "in vivo, mouse"}, "[11]": {"target": "CNOT8 (Homo sapiens, UniProt Q9UFF9)", "sequence (Q9UFF9 whole entry)": "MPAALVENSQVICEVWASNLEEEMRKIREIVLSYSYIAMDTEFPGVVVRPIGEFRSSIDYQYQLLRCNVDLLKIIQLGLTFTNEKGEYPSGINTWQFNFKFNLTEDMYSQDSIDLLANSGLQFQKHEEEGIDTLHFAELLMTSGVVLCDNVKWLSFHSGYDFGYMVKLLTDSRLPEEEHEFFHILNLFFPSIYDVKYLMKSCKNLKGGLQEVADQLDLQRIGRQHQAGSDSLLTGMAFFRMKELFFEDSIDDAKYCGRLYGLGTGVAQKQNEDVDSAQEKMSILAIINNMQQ", "experiment": "Gel-based deadenylase assay, CNOT8", "type": "biochemical", "in_short": "as §1"}, "[12]": {"target": "CNOT7 (Homo sapiens, UniProt Q9UIV1)", "sequence (Q9UIV1 whole entry)": "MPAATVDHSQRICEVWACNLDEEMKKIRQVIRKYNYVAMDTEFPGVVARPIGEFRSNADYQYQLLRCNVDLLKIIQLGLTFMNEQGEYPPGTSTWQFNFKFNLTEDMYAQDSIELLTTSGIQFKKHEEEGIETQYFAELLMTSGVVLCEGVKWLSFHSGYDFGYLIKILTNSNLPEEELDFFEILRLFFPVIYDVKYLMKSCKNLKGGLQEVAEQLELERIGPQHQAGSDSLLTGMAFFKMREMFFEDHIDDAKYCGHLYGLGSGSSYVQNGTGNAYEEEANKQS", "experiment": "Gel-based deadenylase assay, CNOT7", "type": "biochemical", "in_short": "as §1"}, "[13]": {"system": "WT mice", "type": "in vivo, mouse", "settings": "single administration"}, "[14]": {"system": "C57BL/6J WT mice kept on a high-fat diet", "experiment": "HFD-induced obese mouse model, treatment twice a week for 12 weeks", "type": "in vivo", "in_short": "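From 8 weeks of age, male and female C57BL/6J mice were fed high-fat diet for 12 weeks and given test compound (2 mg/kg) or vehicle ip twice weekly. Measurements included: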"}, "[15]": {"system": "Gdf15 and Fgf21 mRNAs in primary hepatocytes", "experiment": "Hepatokine mRNA levels in mouse primary hepatocytes", "type": "cell-based", "settings": "for EC50: Mus musculus, Hepatocyte", "in_short": "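Hepatocytes were isolated from 8-week-old male mice by portal vein perfusion and collagenase digestion, Percoll-purified, plated on collagen I, and cultured in William's E medium. Huh7 cells were grown in DMEM with 10% FBS. Cells were exposed to test compound at graded concentrations and for various times. mRNAs were quantified by RT-qPCR, normalized to Hprt (mouse) or GAPDH (human); n = 3 per group. EC50 was derived from the concentration–response curves.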"}, "[16]": {"system": "WT mice", "experiment": "Food intake and body weight after a single administration in mice", "type": "in vivo, mouse", "settings": "for ED50: Mus musculus, ip"}, "[17]": {"settings": "ref Xiong et al., 2017; cited from earlier work"}, "[18]": {"settings": "male and female mice, IP twice a week"}}, "note": "Read-outs that look alike come from different tables or passages of the source.", "data": [{"molecule": "Nc1ncnc2c1ncn2[C@@H]1O[C@H](COP(=O)(O)O)[C@@H](O)[C@H]1O", "note": "[AMP]", "values": [{"measurement": "IC50", "setting": "[1]", "value": 76.3, "unit": "µM"}]}, {"molecule": "Cc1cccc(Nc2cc(Cl)nc(SCC(=O)O)n2)c1C", "note": "[WY-14643, reference compound]", "values": [{"measurement": "FGF21 mRNA in Huh7 cells", "setting": "[2]; 200 μM, 6 h", "value": "increased"}]}, {"molecule": "CC(C)=CCC(O)C1=CC(=O)c2c(O)ccc(O)c2C1=O", "note": "(stereo not drawn) [iD1]", "values": [{"measurement": "promoter activity of GDF15 and FGF21 genes", "setting": "[3]", "value": "did not alter"}, {"measurement": "decrease of luciferase activity by 3' UTRs of GDF15/FGF21 mRNAs", "setting": "[4]", "value": "reversed"}, {"measurement": "oxygen consumption", "setting": "[5]; fasted condition, relative to Veh", "value": "consumed more oxygen"}, {"measurement": "respiratory exchange rate (RER)", "setting": "[5]; fed condition", "value": "significantly reduced"}, {"measurement": "c-Fos staining within NTS and AP", "setting": "[6]; 3 h after administration", "value": "robust c-Fos staining"}, {"measurement": "c-Fos staining within PVN in the hypothalamus", "setting": "[6]; after administration", "value": "Robust c-Fos staining"}, {"measurement": "levels of hepatic Gdf15 and Fgf21 mRNAs and serum GDF15 and FGF21 proteins", "setting": "[7]; 3 h after one-time IP injection, 2 mg/kg", "value": "significantly increased"}, {"measurement": "degradation of Gdf15 and Fgf21 mRNAs post-exercise", "setting": "[7]; 3 h post-exercise recovery period, liver", "value": "attenuated degradation"}, {"measurement": "Fgf21 mRNA suppression induced by refeeding", "setting": "[7]; liver, refed after 24 h fasting", "value": "attenuated"}, {"measurement": "inhibition of CNOT6", "setting": "[8]", "value": "modestly inhibited"}, {"measurement": "degradation of GDF15 and FGF21 mRNAs", "setting": "[9]", "value": "potently suppressed degradation"}, {"measurement": "global translation", "setting": "[10]", "value": "did not affect"}, {"measurement": "translational efficacy of Gdf15 and Fgf21 mRNAs", "setting": "[10]", "value": "not affected"}, {"measurement": "inhibition of CNOT8", "setting": "[11]", "value": "did not inhibit"}, {"measurement": "EC50", "setting": "[2]; Huh-7, read-out: EC50 for FGF21 mRNA", "value": 1610, "unit": "nM"}, {"measurement": "EC50", "setting": "[2]; Huh-7, read-out: EC50 for GDF15 mRNA", "value": 530, "unit": "nM"}, {"measurement": "GDF15 and FGF21 protein abundance", "setting": "[2]; Huh7 cells", "value": "increased"}, {"measurement": "effects of thapsigargin and WY-14643 on GDF15 and FGF21 mRNA levels", "setting": "[2]; combination, Huh7 cells, 6 h", "value": "potentiated"}, {"measurement": "inhibition of CNOT7", "setting": "[12]", "value": "did not inhibit"}, {"measurement": "serum insulin levels", "setting": "[13]", "value": "decrease"}, {"measurement": "serum ketone body levels", "setting": "[13]", "value": "increasing"}, {"measurement": "serum triglycerides", "setting": "[13]", "value": "reduced"}, {"measurement": "obesity-induced hyperlipidemia, hyperglycemia, and hyperinsulinemia", "setting": "[14]; HFD", "value": "ameliorated"}, {"measurement": "hepatic steatosis and lipid accumulation in adipose tissues", "setting": "[14]; HFD obese mice", "value": "reversed"}, {"measurement": "insulin sensitivity and glucose tolerance", "setting": "[14]; HFD, long-term treatment, ITT and GTT", "value": "improved"}, {"measurement": "HFD-induced gain of body weight", "setting": "[14]; [18]", "value": "dramatically decreased"}, {"measurement": "food intake on HFD", "setting": "[14]; [18]", "value": "suppressed"}, {"measurement": "EC50", "setting": "[15]; read-out: EC50 for Fgf21 mRNA", "value": 2080, "unit": "nM"}, {"measurement": "EC50", "setting": "[15]; read-out: EC50 for Gdf15 mRNA", "value": 1110, "unit": "nM"}, {"measurement": "levels of hepatokine mRNAs (GDF15, FGF21, INHBE, ADM, ADAMTS1, HBEGF)", "setting": "[15]; mouse primary hepatocytes and Huh7 cells, dose- and time-dependent", "value": "increased"}, {"measurement": "effects on food intake, body weight, serum triglycerides, ketone bodies, hepatic Gdf15 and Fgf21 mRNAs in Cnot6l−/− mice", "setting": "[16]; Cnot6l whole-body KO mice", "value": "did not induce significant effects"}, {"measurement": "ED50", "setting": "[16]; read-out: EC50 for body weight", "value": 1.23, "unit": "mg/kg"}, {"measurement": "ED50", "setting": "[16]; read-out: EC50 for food intake", "value": 1.43, "unit": "mg/kg"}, {"measurement": "body weight", "setting": "[16]; single administration", "value": "significantly reduced"}]}, {"molecule": "C/C=C(/C)C(=O)O[C@H]1C(C)=C2[C@H]([C@@H]1OC(=O)CCCCCCC)[C@@](C)(OC(C)=O)C[C@H](OC(=O)CCC)[C@@]1(O)[C@H]2OC(=O)[C@@]1(C)O", "note": "[thapsigargin, reference compound]", "values": [{"measurement": "GDF15 mRNA in Huh7 cells", "setting": "[2]; 1 μM, 6 h", "value": "increased"}]}, {"molecule": "poly(I:C) [reference compound]", "values": [{"measurement": "hepatic Gdf15 mRNA", "setting": "[7]; IP 10 mg/kg", "value": "increased"}]}, {"molecule": "GDF15 protein: Growth differentiation factor 15, circulating secretory protein (protein, UniProt Q99988 195-308, looked up) Growth/differentiation factor …: ARARNGDHCPLGPGRCCRLHTVRASLEDLGWADWVLSPREVQVTMCIGACPSQFRAANMHAQIKTSLHRLKPDTVPAPCCVPASYNPMVLIQKTDTGVSLQTYDDLLAKDCHCI", "values": [{"measurement": "half-life of circulating protein", "setting": "[17]", "value": 3, "unit": "h"}]}]}
